Compound activity: PubChem, Johns Hopkins Ion Channel Center
TRPC6 inh = mouse TRPC6 channel inhibitors, primary screen, cell-based, HEK293, membrane potential dye. actives 1.1% (n = 310,000). ACh-evoked depolarization; hits give low values. Short transient receptor potential channel 6 (Mus musculus), Q61143. B-score at 10 µM;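 active means B-score under library mean minus 3 SD, initial fluorescence not abnormally high, positive integrated signal ratio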;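 further: B-score derived from integrated fluorescence ratio over the kinetic read; more negative B-score means stronger inhibition of depolarization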
TRPC4 block = inhibitors of mouse TRPC4 channel, primary screen, Fluo4 calcium, HEK293 TRPC4beta/mu-opioid cells | actives 0.39% (n = 300,000) | AID 2247, 2010 | DAMGO-evoked Fluo4 calcium flux; hits give low values | B-score at 10 µM;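 active means B-score over 3 SD under the library average, no early fluorescence shift, positive overall ratio signal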
Target sequence (Q9QUQ5 whole entry, looked up): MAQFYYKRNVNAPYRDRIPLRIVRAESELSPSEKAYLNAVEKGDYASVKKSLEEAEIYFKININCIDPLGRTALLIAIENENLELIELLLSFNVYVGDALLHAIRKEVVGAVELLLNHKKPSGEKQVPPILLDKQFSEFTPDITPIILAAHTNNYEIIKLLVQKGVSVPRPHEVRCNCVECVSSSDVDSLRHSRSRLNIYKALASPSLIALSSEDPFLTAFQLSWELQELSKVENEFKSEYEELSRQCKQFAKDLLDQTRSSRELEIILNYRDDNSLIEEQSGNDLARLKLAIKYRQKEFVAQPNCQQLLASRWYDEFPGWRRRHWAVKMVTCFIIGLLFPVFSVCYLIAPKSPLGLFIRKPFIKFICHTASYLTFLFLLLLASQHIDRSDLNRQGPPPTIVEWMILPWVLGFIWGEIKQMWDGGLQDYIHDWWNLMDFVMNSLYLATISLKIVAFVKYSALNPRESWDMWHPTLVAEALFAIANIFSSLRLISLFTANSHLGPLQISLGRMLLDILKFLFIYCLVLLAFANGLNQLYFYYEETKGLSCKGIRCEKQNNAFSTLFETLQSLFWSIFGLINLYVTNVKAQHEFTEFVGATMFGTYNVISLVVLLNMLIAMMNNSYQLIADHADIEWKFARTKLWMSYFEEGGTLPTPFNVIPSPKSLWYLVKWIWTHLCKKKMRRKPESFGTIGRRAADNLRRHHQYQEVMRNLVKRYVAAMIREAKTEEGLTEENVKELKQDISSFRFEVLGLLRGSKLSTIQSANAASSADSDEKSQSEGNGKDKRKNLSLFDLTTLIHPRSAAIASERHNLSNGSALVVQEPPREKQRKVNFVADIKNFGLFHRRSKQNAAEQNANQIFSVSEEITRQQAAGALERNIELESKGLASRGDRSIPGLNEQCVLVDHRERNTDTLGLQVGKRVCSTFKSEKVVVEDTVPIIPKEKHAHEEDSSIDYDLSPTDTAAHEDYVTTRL
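Test system – stable TRPC4beta/mu-opioid receptor HEK293 cells · Probe or stimulus – DAMGO, a submaximal dose followed by a maximal one · Dosing – one concentration per compound · Signal – Fluo4 calcium fluorescence by kinetic imaging, 5 s 1 Hz baseline · Evaluation – per-well B score of integrated baseline-normalized Fluo4 ratio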
TRPC6 act = mouse TRPC6 channel activators, primary screen, cell-based, HEK293, membrane potential dye; Short transient receptor potential channel 6 (Mus musculus), Q61143; HEK293-TRPC6 membrane potential dye fluorescence; hits give high values; B-score at 10 µM; actives 0.13% (n = 310,000);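 active means B-score of the integrated fluorescence ratio above library mean plus 3 SD, and starting fluorescence ratio within library mean plus 5 SD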;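 further: higher score means more depolarization so channel activation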
TRPC4 act = activators of mouse TRPC4 channel, primary screen, Fluo4 calcium, HEK293 TRPC4beta/mu-opioid cells. Short transient receptor potential channel 4 (Mus musculus), Q9QUQ5. B-score at 10 µM. actives 0.49% (n = 310,000). AID 2237, 2010. Fluo4 calcium fluorescence; hits give high values;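 active means B-score above 5 SD of library B-scores, and initial fluorescence ratio not above library mean plus 5 SD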;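 further: positive B-score marks a calcium rise read as TRPC4 activation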
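Material: HEK293 stable line with TRPC4beta plus mu-opioid receptor; technique: Fluo4 calcium-sensitive dye fluorescence, kinetic, 1 Hz baseline; timing: Fluo4 dye loading 45 min at room temperature, 110 s recording; controls: assay buffer as low control, maximal DAMGO as high control; read-out: integrated baseline-normalised fluorescence ratio, converted to per-well B score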
TRPC4 PAM = positive allosteric modulators of TRPC4, primary screen, cell-based, mouse TRPC4beta, HEK293 mu-opioid, Fluo-4 calcium | B-score at 10 µM | AID 2227, 2009 | DAMGO EC20, Fluo-4 Ca2+ flux; hits give high values | actives 0.42% (n = 310,000);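 active means B-score of calcium response area above 5 SD of library B-scores, with initial fluorescence ratio within 5 SD of library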
Hits are given with their value; – = inactive; · = no result shown. Compounds with a hit are over-represented: about 2.3% of the library has one in this group of screens.

SMILES | TRPC6 inh | TRPC4 block | TRPC6 act | TRPC4 act | TRPC4 PAM
COc1ccc2c(c1)c1ncn(CCCN3CCOCC3)c(=O)c1n2C | – | – | – | – | 13
COC1(OC)C=CC(=O)C=C1NC(=O)c1ccccc1OC(C)=O | – | – | – | – | –
CCOc1ccc2[nH]c3c(N4CCN(c5ccccn5)CC4)ncnc3c2c1 | – | -6 | – | – | –
O=C(Nc1nc2c(s1)CN(Cc1ccccc1)CC2)c1c(F)cccc1F | – | – | – | – | 17
Cn1c(N2CCN(C(=O)Nc3ccc(C(F)(F)F)cc3)CC2)nc2ccccc21 | – | – | – | 94 | –
CC1(c2ccccc2)NC(=O)N(CC(=O)Nc2ccccc2N2CCCCC2)C1=O (stereo unspecified) | – | – | – | – | –
COc1ccc(CN2CCC(n3nccc3NC(=O)CCc3ccccc3)CC2)c(C)c1C | – | – | – | 82 | –
COCCn1c(SCC(=O)NCCc2ccc(OC)c(OC)c2)nc2c([nH]c3ccccc32)c1=O | – | – | – | – | 11
COCCCNC(=O)c1cc2c(-c3cccc(OC)c3)nn(C)c2s1 | – | – | – | – | –
CCCN(CCC)CCNC(=O)c1cc2c(-c3ccc(Cl)cc3)nn(C)c2s1 | – | – | – | 47 | –
CCOC(=O)C1CCCN(C(=O)CCCn2nnnc2CN2CCOCC2)C1 (stereo unspecified) | – | – | – | – | 23
C/C(=N\N(c1ccccc1)c1ccccc1)c1ccc(N)cc1 | – | – | – | – | 24
CCOC(=O)/C(C#N)=C/c1c(N2CCN(c3ccc(OC)cc3)CC2)nc2c(C)cccn2c1=O | – | – | – | – | 11
COC(=O)c1sccc1NC(=O)c1ccc(C#N)cc1 | -5 | – | – | – | –
CCOc1ccc2[nH]c(C)c(CN3CCOCC3)c(=O)c2c1 | – | – | – | – | –
COc1cc(/C=C/C(=O)OCC(=O)Nc2c(C)n(C)n(-c3ccccc3)c2=O)ccc1OCC#N | – | – | – | 125 | –
COc1ccc(/C=N/Nc2c(Cl)cc(Cl)cc2Cl)cc1CN1CCOCC1 | – | – | – | – | –
COc1ccc(CCN(C)CCC(=O)Nc2c(C)cc(C)cc2C)cc1OC | – | – | – | 111 | –
CCCCNc1nc(-c2ccccc2)c(C(=O)OCC)cc1C#N | – | -6 | – | – | –
CCCCOC(=O)c1ccc(NC(=O)c2ccccc2OC)cc1 | – | – | – | – | –
CCC(C)NC(=S)Nc1ccc2nc(N3CCOCC3)cc(C)c2c1 (stereo unspecified) | – | – | – | – | –
CC(NC(=O)C1CC1)C(c1cccs1)N1CCN(c2ccccc2)CC1 (stereo unspecified) | – | – | – | 44 | –
CC12CCC(=O)N1C(C(=O)N1CCN(S(=O)(=O)c3ccc(Br)cc3Cl)CC1)CS2 (stereo unspecified) | – | – | – | – | –
CCOC(=O)c1cc2c(=O)n3ccccc3nc2n(CCOC)c1=NC(=O)C(C)(C)C | – | – | – | 152 | –
Cc1ccc(-n2c(SCc3cc(=O)n4ccsc4n3)nnc2-c2cccnc2)c(C)c1 | – | -7 | – | – | –
SMILES | TRPC6 inh | TRPC4 block | TRPC6 act | TRPC4 act | TRPC4 PAM
CCOC(=O)C1C(=O)CC(C)(O)C(C(=O)OCC)C1c1ccccc1OC (stereo unspecified) | – | – | – | – | –
CCN(CC)S(=O)(=O)c1ccc(N2CCCC2)c(NC(=O)C2=COCCO2)c1 | – | – | – | – | –
CC(=O)c1c(O)c(C)c(O)c2c1OC1=CC(=O)C(C(C)=O)C(=O)[C@@]12C (stereo partly specified) | – | -6 | – | 90 | –
C=CCn1c(Oc2cccc(C)c2)nc2c1c(=O)n(C)c(=O)n2C | – | – | – | – | –
O=S(=O)(Nc1ncccn1)c1ccc(NS(=O)(=O)c2cc(Cl)ccc2Cl)cc1 | – | – | – | – | –
CCCCCCCCCCSc1n[nH]c(N)n1 | – | – | – | – | –
Cc1cccc(C)c1NC(=O)CN(C)C(=O)c1ccc2nc[nH]c2c1 | – | – | – | – | –
Cc1ccc(S(=O)(=O)N2CCCCC2)cc1NC(=O)COC(=O)c1ccc(O)cc1 | – | – | – | – | –
O=C(CSc1nnc(NC(=O)c2ccccc2)s1)NC1CCCC1 | – | – | – | – | –
CC(C)c1nc(SCC(=O)Nc2cccc(C(F)(F)F)c2)c2c(=O)n(C)c(=O)n(C)c2n1 | – | – | – | – | 12
CCn1cc(CN2CCC(n3nccc3NC(=O)CCOc3ccccc3)CC2)cn1 | – | – | – | 72 | –
O=C1/C(=C/c2ccccc2Cl)SC(=S)N1CCCC(=O)N(CCO)c1ccccc1 | – | -6 | – | – | –
Cc1ccc(S(=O)(=O)N2CCN(CC3CC4C=CC3C4)CC2)cc1 (stereo unspecified) | – | – | – | – | –
COc1cc2cc(C(N)=O)c(N)nc2cc1OC | – | – | – | – | 13
O=C(C1CC1)N1CCc2cc(Br)cc(S(=O)(=O)NCCCN3CCCC3)c21 | – | – | – | 60 | –
Cc1cccnc1NC1OC(=O)c2ccccc21 (stereo unspecified) | – | – | – | – | –
O=C(Nc1ccc(CN2CCOCC2)cc1)c1ccc(-c2cccc([N+](=O)[O-])c2)o1 | – | – | – | – | –
COc1ccc2nc(C)c(C(N)=O)cc2c1 | – | – | – | – | –
CCN(CC)CCOC(=O)c1cccc(Br)c1 | – | – | – | – | 27
O=C(COc1ccc(Cl)cc1Cl)N1CCN(c2ccccn2)CC1 | – | – | – | – | –
CCCCCCCC[n+]1cccc2c3ccccc3ccc21 | – | -6 | – | – | –
Cc1ccc(Sc2nc([N+](=O)[O-])nn2C)cc1 | – | – | – | – | –
CCn1c(N)[n+](CC(=O)Nc2ccc(SC(F)F)cc2)c2ccccc21 | – | – | – | 156 | –
N#CC(C#N)=Cc1cccn1-c1ccc(C(=O)O)cc1 | – | – | – | – | –
Cc1cc(C)cc(N(CC(=O)NC2CCC(C)CC2)S(=O)(=O)c2c(C)[nH]c(=O)[nH]c2=O)c1 (stereo unspecified) | – | – | – | – | –
Cc1ccc(CNC(=O)C2CCC(=O)N(CCc3ccc(Cl)cc3)C2)cc1 (stereo unspecified) | – | – | – | – | –
